Like-named read-outs stand apart in the source and are kept apart here.
Experiments:
[1] = Everolimus pharmacokinetics in whole blood; assay type: in vivo, human
Procedure, shortened: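 Samples were taken from six expansion-cohort patients at the MTD with paclitaxel, 10 per patient. Post-dose samples were drawn at 1, 2, 4, 6, 12 and 24 h on day 1 of cycle 2. Everolimus was quantified in whole blood by LC-MS/MS after protein precipitation.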

[2] = system: previously treated SCLC patients; assay: Adverse events; assay type: in vivo, human
Procedure, shortened: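 Toxicities graded by CTCAE v3.0 in adults with SCLC that had progressed after ≥2 prior chemotherapy regimens, including a platinum one. Paclitaxel 175 mg m−2 was given as a 3-h IV infusion every 3 weeks. Everolimus was given orally once daily (2.5, 5 or 10 mg) over 21-day courses. Patients were assessed weekly during cycle 1, then every 3 weeks.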

[3] = system: previously treated SCLC patients; assay type: in vivo, human
Procedure, shortened: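 Open-label 3-level escalation of oral daily everolimus (2.5→5→10 mg) with fixed paclitaxel 175 mg m−2 every 3 weeks; up to six patients per level, no intrapatient escalation. DLT was assessed in cycle 1 and defined as: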

[4] = system: small-cell lung cancer (SCLC); assay: Tumour response by phospho-Akt and phospho-S6 expression; assay type: in vivo, human; conditions: everolimus + paclitaxel
Procedure, shortened: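 Pretreatment tumour specimens were formalin-fixed and paraffin-embedded, cut into 4 μm sections, deparaffinised in xylene and rehydrated. Sections were immunostained on an autostainer with polymer detection, using rabbit monoclonal phospho-Akt (Ser473) at 1:80 and phospho-S6 (Ser235/236) at 1:200. Tumour response was assessed every two cycles by RECIST 1.1.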

[5] = system: small-cell lung cancer (SCLC); assay: Tumour response according to RECIST version 1.1; assay type: in vivo, human; conditions: + paclitaxel
breast cancer = conditions: 10 mg everolimus daily, patients with breast cancer; ref Ellard et al, 2009; cited from earlier work
[6] = all everolimus doses (n=20), any grade, + 3-weekly paclitaxel 175 mg m^−2
[7] = everolimus 2.5 mg daily (n=6), grade 1/2, + 3-weekly paclitaxel 175 mg m^−2
[8] = everolimus 2.5 mg daily (n=6), grade 3/4, + 3-weekly paclitaxel 175 mg m^−2
[9] = everolimus 5 mg daily (n=11), grade 1/2, + 3-weekly paclitaxel 175 mg m^−2
[10] = everolimus 5 mg daily (n=11), grade 3/4, + 3-weekly paclitaxel 175 mg m^−2
[11] = everolimus 10 mg daily (n=3), grade 1/2, + 3-weekly paclitaxel 175 mg m^−2
[12] = everolimus 10 mg daily (n=3), grade 3/4, + 3-weekly paclitaxel 175 mg m^−2

CO[C@H]1C[C@@H]2CC[C@@H](C)[C@@](O)(O2)C(=O)C(=O)N2CCCC[C@H]2C(=O)O[C@H]([C@H](C)C[C@@H]2CC[C@@H](OCCO)[C@H](OC)C2)CC(=O)[C@H](C)/C=C(\C)[C@@H](O)[C@@H](OC)C(=O)[C@H](C)C[C@H](C)/C=C/C=C/C=C/1C [everolimus]
Interpatient coefficient of variation of pharmacokinetic parameters ([1]; all parameters except Cmin, everolimus 5 mg daily with paclitaxel): less than 40%
Interpatient coefficient of variation of Cmin ([1]; everolimus 5 mg daily with paclitaxel): 52%
AUC(0-t) ([1]; human, whole blood, po, 5 mg): 0.284 µg·h/mL
Cmax ([1]; human, whole blood, po, 5 mg): 0.0244 µg/mL
Tmax ([1]; human, whole blood, po, 5 mg): 0.98 to 6.02 h
ALT increased (number of patients with adverse event) [2, 6]: 6
AST increased (number of patients with adverse event) [2, 6]: 6
Anorexia (number of patients with adverse event) [2, 6]: 6
Diarrhoea (number of patients with adverse event) [2, 6]: 3
Febrile neutropenia (number of patients with adverse event) [2, 6]: 1
Itching (number of patients with adverse event) [2, 6]: 4
Leukopenia (number of patients with adverse event) [2, 6]: 15
Neutropenia (number of patients with adverse event) [2, 6]: 16
Pain (number of patients with adverse event) [2, 6]: 10
Pneumonitis (number of patients with adverse event) [2, 6]: 1
Stomatitis (number of patients with adverse event) [2, 6]: 8
ALT increased (number of patients with adverse event) [2, 7]: 1
AST increased (number of patients with adverse event) [2, 7]: 1
Anaemia (number of patients with adverse event) [2, 7]: 5
Anorexia (number of patients with adverse event) [2, 7]: 2
Diarrhoea (number of patients with adverse event) [2, 7]: 0
Febrile neutropenia (number of patients with adverse event) [2, 7]: 0
Hyperglycemia (number of patients with adverse event) [2, 7]: 6
Hypertriglycemia (number of patients with adverse event) [2, 7]: 3
Itching (number of patients with adverse event) [2, 7]: 0
Leukopenia (number of patients with adverse event) [2, 7]: 4
Neuropathy (number of patients with adverse event) [2, 7]: 1
Neutropenia (number of patients with adverse event) [2, 7]: 3
Pain (number of patients with adverse event) [2, 7]: 2
Pneumonitis (number of patients with adverse event) [2, 7]: 0
Stomatitis (number of patients with adverse event) [2, 7]: 2
Thrombocytopenia (number of patients with adverse event) [2, 7]: 2
Vomiting (number of patients with adverse event) [2, 7]: 0
ALT increased (number of patients with adverse event) [2, 8]: 0
AST increased (number of patients with adverse event) [2, 8]: 0
Anaemia (number of patients with adverse event) [2, 8]: 0
Anorexia (number of patients with adverse event) [2, 8]: 0
Diarrhoea (number of patients with adverse event) [2, 8]: 0
Febrile neutropenia (number of patients with adverse event) [2, 8]: 0
Hyperglycemia (number of patients with adverse event) [2, 8]: 0
Hypertriglycemia (number of patients with adverse event) [2, 8]: 0
Itching (number of patients with adverse event) [2, 8]: 0
Leukopenia (number of patients with adverse event) [2, 8]: 1
Neuropathy (number of patients with adverse event) [2, 8]: 0
Neutropenia (number of patients with adverse event) [2, 8]: 1
Pain (number of patients with adverse event) [2, 8]: 0
Pneumonitis (number of patients with adverse event) [2, 8]: 0
Stomatitis (number of patients with adverse event) [2, 8]: 0
Thrombocytopenia (number of patients with adverse event) [2, 8]: 0
Vomiting (number of patients with adverse event) [2, 8]: 0
ALT increased (number of patients with adverse event) [2, 9]: 5
AST increased (number of patients with adverse event) [2, 9]: 4
Anaemia (number of patients with adverse event) [2, 9]: 10
Anorexia (number of patients with adverse event) [2, 9]: 3
Diarrhoea (number of patients with adverse event) [2, 9]: 2
Febrile neutropenia (number of patients with adverse event) [2, 9]: 0
Hyperglycemia (number of patients with adverse event) [2, 9]: 9
Hypertriglycemia (number of patients with adverse event) [2, 9]: 2
Itching (number of patients with adverse event) [2, 9]: 2
Leukopenia (number of patients with adverse event) [2, 9]: 4
Neuropathy (number of patients with adverse event) [2, 9]: 3
Neutropenia (number of patients with adverse event) [2, 9]: 3
Pain (number of patients with adverse event) [2, 9]: 6
Pneumonitis (number of patients with adverse event) [2, 9]: 1
Stomatitis (number of patients with adverse event) [2, 9]: 5
Thrombocytopenia (number of patients with adverse event) [2, 9]: 3
Vomiting (number of patients with adverse event) [2, 9]: 2
ALT increased (number of patients with adverse event) [2, 10]: 0
AST increased (number of patients with adverse event) [2, 10]: 0
Anaemia (number of patients with adverse event) [2, 10]: 1
Anorexia (number of patients with adverse event) [2, 10]: 0
Diarrhoea (number of patients with adverse event) [2, 10]: 0
Febrile neutropenia (number of patients with adverse event) [2, 10]: 1
Hyperglycemia (number of patients with adverse event) [2, 10]: 0
Hypertriglycemia (number of patients with adverse event) [2, 10]: 0
Itching (number of patients with adverse event) [2, 10]: 0
Leukopenia (number of patients with adverse event) [2, 10]: 4
Neuropathy (number of patients with adverse event) [2, 10]: 1
Neutropenia (number of patients with adverse event) [2, 10]: 6
Pain (number of patients with adverse event) [2, 10]: 0
Pneumonitis (number of patients with adverse event) [2, 10]: 0
Stomatitis (number of patients with adverse event) [2, 10]: 0
Thrombocytopenia (number of patients with adverse event) [2, 10]: 1
Vomiting (number of patients with adverse event) [2, 10]: 0
ALT increased (number of patients with adverse event) [2, 11]: 0
AST increased (number of patients with adverse event) [2, 11]: 1
Anaemia (number of patients with adverse event) [2, 11]: 3
Anorexia (number of patients with adverse event) [2, 11]: 1
Diarrhoea (number of patients with adverse event) [2, 11]: 1
Febrile neutropenia (number of patients with adverse event) [2, 11]: 0
Hyperglycemia (number of patients with adverse event) [2, 11]: 2
Hypertriglycemia (number of patients with adverse event) [2, 11]: 2
Itching (number of patients with adverse event) [2, 11]: 2
Leukopenia (number of patients with adverse event) [2, 11]: 2
Neuropathy (number of patients with adverse event) [2, 11]: 2
Neutropenia (number of patients with adverse event) [2, 11]: 1
Pain (number of patients with adverse event) [2, 11]: 2
Pneumonitis (number of patients with adverse event) [2, 11]: 0
Stomatitis (number of patients with adverse event) [2, 11]: 1
Thrombocytopenia (number of patients with adverse event) [2, 11]: 2
Vomiting (number of patients with adverse event) [2, 11]: 0
ALT increased (number of patients with adverse event) [2, 12]: 0
AST increased (number of patients with adverse event) [2, 12]: 0
Anaemia (number of patients with adverse event) [2, 12]: 0
Anorexia (number of patients with adverse event) [2, 12]: 0
Diarrhoea (number of patients with adverse event) [2, 12]: 0
Febrile neutropenia (number of patients with adverse event) [2, 12]: 0
Hyperglycemia (number of patients with adverse event) [2, 12]: 1
Hypertriglycemia (number of patients with adverse event) [2, 12]: 0
Itching (number of patients with adverse event) [2, 12]: 0
Leukopenia (number of patients with adverse event) [2, 12]: 0
Neuropathy (number of patients with adverse event) [2, 12]: 0
Neutropenia (number of patients with adverse event) [2, 12]: 2
Pain (number of patients with adverse event) [2, 12]: 0
Pneumonitis (number of patients with adverse event) [2, 12]: 0
Stomatitis (number of patients with adverse event) [2, 12]: 0
Thrombocytopenia (number of patients with adverse event) [2, 12]: 2
Vomiting (number of patients with adverse event) [2, 12]: 0
Dose-limiting toxicity, cycle 1: Hyperglycemia (number of patients) [3, 6]: 1
Dose-limiting toxicity, cycle 1: Thrombocytopenia (number of patients) [3, 6]: 2
Patients who experienced DLT in cycle 1 ([3]; dose level 1 (everolimus 2.5 mg daily), six patients, + 3-weekly paclitaxel 175 mg m^−2): None
Dose-limiting toxicity, cycle 1: Hyperglycemia (number of patients) [3, 7]: 0
Dose-limiting toxicity, cycle 1: Thrombocytopenia (number of patients) [3, 7]: 0
Dose-limiting toxicity, cycle 1: Hyperglycemia (number of patients) [3, 8]: 0
Dose-limiting toxicity, cycle 1: Thrombocytopenia (number of patients) [3, 8]: 0
Dose-limiting toxicity, cycle 1: Hyperglycemia (number of patients) [3, 9]: 0
Dose-limiting toxicity, cycle 1: Thrombocytopenia (number of patients) [3, 9]: 0
Dose-limiting toxicity, cycle 1: Hyperglycemia (number of patients) [3, 10]: 0
Dose-limiting toxicity, cycle 1: Hyperglycemia (number of patients) [3, 11]: 0
Dose-limiting toxicity, cycle 1: Thrombocytopenia (number of patients) [3, 11]: 0
Dose-limiting toxicity, cycle 1: Hyperglycemia (number of patients) [3, 12]: 1
Dose-limiting toxicity, cycle 1: Thrombocytopenia (number of patients) [3, 12]: 1
MTD and recommended phase-2 dose (dose level) ([3]; level 2 = everolimus 5 mg daily + 3-weekly paclitaxel 175 mg m^−2): level 2
Maximum tolerated dose (MTD) of everolimus ([3]; once daily, in combination with paclitaxel 175 mg m^−2 every 3 weeks): 5 mg
Response in phospho-S6-negative group (responders/patients) [4]: 1/3
Response in phospho-S6-positive group (responders/patients) [4]: 1/3
Objective responses in patients with phospho-Akt-negative tumours ([4]; four patients): two objective responses
Objective response in phospho-Akt-positive patients ([4]; two patients (one stable and one progressive disease)): No objective response
Objective response rate ([5]; dose level 1 (everolimus 2.5 mg daily), one out of 6 patients): 17%
Objective response rate ([5]; dose level 2 (everolimus 5 mg daily), 2 out of 10 patients): 20%
Objective response rate ([5]; dose level 3 (everolimus 10 mg daily), 2 out of 3 patients): 67%
Response rate (breast cancer): 12%
